Data reported in ChEMBL document CHEMBL4613227, “Synthesis and evaluation of the HIF-1α inhibitory activity of 3(5)-substituted-4-(quinolin-4-yl)- and 4-(2-phenylpyridin-4-yl)pyrazoles as inhibitors of ALK5” (Bioorg Med Chem Lett, 2020).
Active and inactive are the calls of the source. The calls are words filed in the database; no cut-off is given here.

Columns and labels:
[1] = system: HCT-116; experiment: Down regulation of TNF-induced MMP9 mRNA expression in human HCT116 cells at 50 uM pretreated for 12 hrs followed by TNF stimulation and measured after 12 hrs by Western blot analysis; format: functional, cell-based; details: in the assay text read “RT-PCR analysis” for “Western blot analysis”
Summary of the method: (§1)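 HCT116 preincubated 12 h with graded concentrations, then TNF 10 ng/mL for a further 12 h; ICAM-1, VEGF, MMP-9 transcripts measured by RT-PCR, GAPDH for equal RNA loading.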

[2] = system: HCT-116; experiment: Inhibition of HIF1alpha accumulation in hypoxia-induced human HCT116 cells at 50 uM preincubated for 30 mins in presence of proteasome inhibitor MG-132 followed by compound addition and measured after 12 hrs under hypoxic condition by Western blot analysis; format: functional, cell-based
Summary of the method: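 HCT116 pretreated with MG-132 (10 μM) 30 min, then compound (50 μM) under 1% O₂ for 12 h; nuclear HIF-1α by Western blot, Topo-I loading control.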

[3] = molecular target: T1, TGF-beta receptor type-1 (Homo sapiens, UniProt P36897); experiment: Inhibition of recombinant GST-tagged human ALK5 expressed in baculovirus infected Sf9 insect cells
T1 sequence (P36897 whole entry): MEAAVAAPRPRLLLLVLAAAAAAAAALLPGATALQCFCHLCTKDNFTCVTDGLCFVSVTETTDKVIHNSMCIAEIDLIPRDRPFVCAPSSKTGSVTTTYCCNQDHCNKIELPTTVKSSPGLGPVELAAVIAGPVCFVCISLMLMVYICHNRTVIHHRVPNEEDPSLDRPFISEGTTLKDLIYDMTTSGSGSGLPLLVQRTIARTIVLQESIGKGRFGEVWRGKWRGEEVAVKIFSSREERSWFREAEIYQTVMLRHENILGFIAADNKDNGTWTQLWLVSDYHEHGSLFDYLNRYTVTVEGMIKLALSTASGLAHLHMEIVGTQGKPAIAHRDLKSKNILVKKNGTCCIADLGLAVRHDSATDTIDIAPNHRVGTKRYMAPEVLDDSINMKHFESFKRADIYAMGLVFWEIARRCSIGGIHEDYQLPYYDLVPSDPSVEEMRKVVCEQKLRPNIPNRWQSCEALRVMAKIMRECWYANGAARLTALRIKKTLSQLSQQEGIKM
Summary of the method: (§2)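 IC50 determination against ALK5 (human GST-fusion, Sf9 baculovirus) and p38α (untagged human, E. coli); values averaged from three independent experiments run in triplicate.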

[4] = system: HCT-116; experiment: Induction of apoptosis in human HCT116 cells assessed as early apoptotic cells at 50 uM after 12 hrs by Annexin-V/PI-staining based flow cytometric analysis (reference value: 1%); format: functional
[5] = system: HCT-116; experiment: Down regulation of TNF-induced ICAM-1 protein expression in human HCT116 cells at 50 uM pretreated for 12 hrs followed by TNF stimulation and measured after 24 hrs by Western blot analysis; format: functional, cell-based
Summary of the method: (§3)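 HCT116 pretreated 12 h with 50 μM, then TNF (10 ng/mL) 24 h; whole cell extracts immunoblotted for ICAM-1, MMP-9, VEGF with tubulin as loading reference.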

[6] = system: HCT-116; experiment: Down regulation of TNF-induced MMP9 protein expression in human HCT116 cells at 50 uM pretreated for 12 hrs followed by TNF stimulation and measured after 24 hrs by Western blot analysis; format: functional, cell-based; summary of the method: as §3
[7] = molecular target: T2, TGF-beta receptor type-1 (Homo sapiens) (UniProt P36897); experiment: Inhibition of recombinant GST-tagged human ALK5 expressed in baculovirus infected Sf9 insect cells assessed as residual activity at 10 uM
T2 sequence (whole entry): T1 sequence (P36897 whole entry)
Summary of the method: (§4)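 Single-point kinase screen at 10 μM, in duplicate; ALK5 as human GST-fusion from baculovirus/Sf9, p38α as untagged human protein from E. coli; residual activity relative to DMSO vehicle, mean ± SD of two independent experiments.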

[8] = system: HCT-116; experiment: Induction of apoptosis in human HCT116 cells assessed as effect on cleaved caspase 8 expression at 50 uM after 12 hrs by Western blot analysis; format: functional, cell-based
[9] = system: HCT-116; experiment: Induction of apoptosis in human HCT116 cells assessed as late apoptotic cells at 50 uM preincubated for 12 hrs followed by TNF stimulation and measured after 24 hrs by Annexin-V/PI-staining based flow cytometric analysis (reference value: 1.4%); format: functional
[10] = molecular target: T3, Mitogen-activated protein kinase 14 (Homo sapiens, UniProt Q16539); experiment: Inhibition of recombinant human p38alpha expressed in Escherichia coli; summary of the method: as §2
T3 sequence (Q16539 whole entry): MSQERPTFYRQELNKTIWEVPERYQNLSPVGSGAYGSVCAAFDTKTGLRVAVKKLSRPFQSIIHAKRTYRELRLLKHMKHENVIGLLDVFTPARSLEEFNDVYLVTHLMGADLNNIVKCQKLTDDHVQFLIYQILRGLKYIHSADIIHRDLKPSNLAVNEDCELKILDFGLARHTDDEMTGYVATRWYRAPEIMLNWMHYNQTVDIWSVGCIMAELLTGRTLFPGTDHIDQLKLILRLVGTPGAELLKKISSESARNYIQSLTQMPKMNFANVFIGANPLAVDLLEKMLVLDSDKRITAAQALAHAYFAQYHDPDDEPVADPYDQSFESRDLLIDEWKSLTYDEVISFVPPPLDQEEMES

[11] = system: HCT-116; experiment: Induction of apoptosis in human HCT116 cells assessed as necrotic cells at 50 uM after 12 hrs by Annexin-V/PI-staining based flow cytometric analysis (reference value: 3.5%); format: functional
[12] = molecular target: T3, Mitogen-activated protein kinase 14; experiment: Inhibition of recombinant human p38alpha expressed in Escherichia coli assessed as residual activity at 10 uM (reference value: 100 +/- 0.1%); summary of the method: as §4
[13] = system: HCT-116; experiment: Down regulation of TNF-induced VEGF mRNA expression in human HCT116 cells at 50 uM pretreated for 12 hrs followed by TNF stimulation and measured after 12 hrs by Western blot analysis; format: functional, cell-based; details: in the assay text read “RT-PCR analysis” for “Western blot analysis”; summary of the method: as §1
[14] = system: HUVEC; experiment: Inhibition of TNF-induced cell migration in HUVEC at 50 uM after 24 hrs by scratch wound healing assay; format: functional, cell-based; details: Homo sapiens
Summary of the method: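 HUVEC scratch assay: cells pretreated with graded concentrations, with or without TNF (10 ng/mL); uncovered area photographed at 24 h.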

[15] = system: HCT-116; experiment: Induction of apoptosis in human HCT116 cells assessed as late apoptotic cells at 50 uM after 12 hrs by Annexin-V/PI-staining based flow cytometric analysis (reference value: 0.2%); format: functional
[16] = system: HCT-116; experiment: Cytotoxicity against human HCT116 cells up to 50 uM after 24 hrs by MTT assay; format: cell-based; details: hct-116, 24 h
Summary of the method: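 Cell viability of HCT116 by MTT after 24 h exposure to graded concentrations up to 50 μM.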

[17] = system: HCT-116; experiment: Down regulation of TNF-induced ICAM-1 mRNA expression in human HCT116 cells at 50 uM pretreated for 12 hrs followed by TNF stimulation and measured after 12 hrs by Western blot analysis; format: functional, cell-based; details: in the assay text read “RT-PCR analysis” for “Western blot analysis”; summary of the method: as §1
[18] = system: HCT-116; experiment: Induction of apoptosis in human HCT116 cells assessed as viable cells at 50 uM after 12 hrs by Annexin-V/PI-staining based flow cytometric analysis (reference value: 95.3%); format: functional; details: HCT-116, 12 h, read-out: Activity
[19] = molecular target: Hypoxia-inducible factor 1-alpha (Homo sapiens) (UniProt Q16665); experiment: Inhibition of HIF1-alpha (unknown origin)
Chain of Hypoxia-inducible factor 1-alpha (Homo sapiens) (Q16665 whole entry, looked up): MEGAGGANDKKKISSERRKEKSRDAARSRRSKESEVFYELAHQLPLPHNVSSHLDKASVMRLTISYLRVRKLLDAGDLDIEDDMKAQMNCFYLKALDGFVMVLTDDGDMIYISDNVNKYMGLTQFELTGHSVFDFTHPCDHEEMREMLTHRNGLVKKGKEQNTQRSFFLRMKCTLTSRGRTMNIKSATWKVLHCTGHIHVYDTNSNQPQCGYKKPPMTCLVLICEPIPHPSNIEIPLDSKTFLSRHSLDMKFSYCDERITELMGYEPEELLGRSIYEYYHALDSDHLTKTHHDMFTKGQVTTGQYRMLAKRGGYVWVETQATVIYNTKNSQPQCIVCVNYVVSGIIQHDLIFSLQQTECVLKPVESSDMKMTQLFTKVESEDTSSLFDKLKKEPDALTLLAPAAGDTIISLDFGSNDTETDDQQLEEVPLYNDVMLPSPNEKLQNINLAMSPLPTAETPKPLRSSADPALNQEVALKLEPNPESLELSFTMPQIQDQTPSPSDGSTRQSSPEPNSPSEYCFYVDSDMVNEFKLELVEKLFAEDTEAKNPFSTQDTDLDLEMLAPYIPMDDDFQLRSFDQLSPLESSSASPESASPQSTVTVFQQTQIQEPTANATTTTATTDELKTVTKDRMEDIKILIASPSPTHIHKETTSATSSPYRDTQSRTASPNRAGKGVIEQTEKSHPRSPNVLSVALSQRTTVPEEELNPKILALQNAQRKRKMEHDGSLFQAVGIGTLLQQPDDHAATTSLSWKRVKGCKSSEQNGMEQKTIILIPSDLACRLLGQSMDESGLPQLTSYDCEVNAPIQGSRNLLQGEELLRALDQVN

[20] = system: HCT-116; experiment: Inhibition of colony formation in TNF-induced human HCT116 cells pretreated with compound for 12 hrs before TNF stimulation for 30 mins and followed by replacement of fresh medium incubated for 10 days by crystal violet staining based analysis; format: functional, cell-based
Summary of the method: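 HCT116 treated 12 h (10, 30, 50 μM), then TNF 10 ng/ml 30 min; medium replaced, growth continued 10 days; crystal violet staining; mean ± SD of three independent experiments.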

[21] = system: HCT-116; experiment: Induction of apoptosis in human HCT116 cells assessed as effect on cleaved caspase 8 expression at 50 uM preincubated for 12 hrs followed by TNF-stimulation and measured after 24 hrs by Western blot analysis; format: functional, cell-based
Summary of the method: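 HCT116 pretreated 12 h with 50 μM, then TNF (10 ng/mL) 24 h; whole cell extracts blotted for cleaved caspase-8, cleaved caspase-3, cleaved PARP, tubulin.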

For `Cc1cccc(-c2nn(CC(=S)Nc3cccc(C#N)c3)cc2-c2ccnc3ccccc23)n1`, the Activity [1] was “Active”, the inhibition [2] was “Active” and the IC50 [3] was 69 nM. For the same molecule, the Activity [4] was 3.1%, the Activity [5] was “Active” and the Activity [6] was “Active”. The Activity [7] was 2%, the Activity [8] was “Active” and the Activity [9] was 3.6%. For the same molecule, the IC50 [10] was 104 nM, the Activity [11] was 8.5% and the Activity [12] was 3%. For the same molecule, the Activity [13] was “Active”, the inhibition [14] was “Active” and the Activity [15] was 3.2%. For the same molecule, the Activity [16] was “Non-Toxic”, the Activity [17] was “Active” and the viability at 50 µM [18] was 85.2%. The inhibition [19] was “Active”, the inhibition [20] was “Dose-dependent effect” and the Activity [21] was “Active”.
